# Assay results from article PMC8591627 (ACS infectious diseases, 2021).
# Values joined by “and” are separate entries in the source; they are usually repeats but may differ in a detail not shown here. Equal values may be shown once.
# Key:
# MRSA ATCC 43300 = test: MIC, drug susceptibility assay; assay type: cell-based, Staphylococcus aureus; details: 18 h, 37 °C, visual inspection
# MSSA ATCC 25923 = test: MIC, drug susceptibility assay; assay type: cell-based, Staphylococcus aureus; details: 18 h, 37 °C, visual inspection
# Vero cells = assay type: cell-based; details: 72 h
# MRSA culture = test: Time-kill curve; assay type: cell-based, Staphylococcus aureus
# VISA strains = test: MIC versus VISA clinical isolates; assay type: cell-based, Staphylococcus aureus; details: six clinical isolates of VISA
# VRSA strains = test: MIC versus VRSA clinical isolates; assay type: cell-based, Staphylococcus aureus; details: five clinical isolates of VRSA
# MRSA COL strain = test: Mouse peritonitis-sepsis model; assay type: in vivo, Staphylococcus aureus; details: single dose 24 mg/kg intraperitoneal, 1 h post-infection
# S. aureus (ATCC 43300) [1] = test: Membrane depolarization assay; assay type: cell-based, Staphylococcus aureus; details: 4.5x MIC, 10 min; positive control sodium deoxycholate
# In short: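 ATCC 43300 was grown from a single colony in Mueller-Hinton to OD600 0.5, then loaded with DiBAC4 (final 20 μg/mL) for 5 min. Bacteria plus dye received test compound at 4.5x MIC; controls were no addition (negative) and 0.05% w/v sodium deoxycholate (positive). Fluorescence (ex 490/em 510 nm) was read every 5 s for 10 min, in triplicate.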
# S. aureus (ATCC 43300) [2] = test: Nitric oxide release assay, DAF-FM diacetate; assay type: cell-based, Staphylococcus aureus; details: 100 μM, over 2 h; positive control DEA-NONOate
# In short: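 ATCC 43300 in Mueller-Hinton medium at OD600 0.2 was loaded with 10 μM DAF-FM diacetate for 30 min in the dark. Cells were then exposed to 100 μM test compound or 100 μM DEA-NONOate for 120 min. Controls were medium alone, bacteria alone, and bacteria with dye. Fluorescence (ex 495/em 515 nm) was read in triplicate.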
# [3] = test system: S. aureus LAC pLL39_yceI1; test: MIC; assay type: cell-based, Staphylococcus aureus; details: genotype pLL39_yceI1, LAC background
# [4] = test system: S. aureus LAC pLL39_yceI3; test: MIC; assay type: cell-based, Staphylococcus aureus; details: genotype pLL39_yceI3, LAC background
# [5] = test system: S. aureus LAC yceI::Tn pLL39; test: MIC; assay type: cell-based, Staphylococcus aureus; details: genotype yceI::Tn pLL39, LAC background
# [6] = test system: S. aureus LAC yceI::Tn pLL39_yceI; test: MIC; assay type: cell-based, Staphylococcus aureus; details: genotype yceI::Tn pLL39_yceI, LAC background
# [7] = test system: S. aureus LAC yceI::Tn pLL39_yceI1; test: MIC; assay type: cell-based, Staphylococcus aureus; details: genotype yceI::Tn pLL39_yceI1, LAC background
# [8] = test system: S. aureus LAC yceI::Tn pLL39_yceI2; test: MIC; assay type: cell-based, Staphylococcus aureus; details: genotype yceI::Tn pLL39_yceI2, LAC background
# LAC pEPSA5_yceI = test: MIC; assay type: cell-based, Staphylococcus aureus; details: for MIC: LAC pEPSA5_yceI
# In short: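 LAC strains carried empty pEPSA5 or pEPSA5_yceI (yceI under a xylose-inducible promoter). They were grown overnight with or without xylose induction; for the azoR overexpression set, pEPSA strains were cultured with 1% xylose. The 1/1000 inoculum went into Mueller-Hinton broth with serial compound dilutions, incubated statically at 37 °C for 18 h. Values represent three independent experiments.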
# LAC = test: MIC; assay type: cell-based, Staphylococcus aureus; details: genotype LAC
# In short: (§1)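 Overnight cultures were grown in 5 mL Mueller-Hinton at 37 °C with shaking at 200 rpm. They were diluted 1/1000 into 96-well plates holding serial dilutions of test compound in Mueller-Hinton broth. Plates were sealed against drying and incubated statically at 37 °C for 18 h before reading. All strains are isogenic and in the LAC background.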
# LAC yceI::Tn azoR1 = test: MIC; assay type: cell-based, Staphylococcus aureus
# In short: as §1
# LAC yceI::Tn azoR3 = test: MIC; assay type: cell-based, Staphylococcus aureus
# LAC yceI::Tn azoR4 = test: MIC; assay type: cell-based, Staphylococcus aureus; details: genotype yceI::Tn azoR4
# LAC pEPSA5_azoR = test: MIC; assay type: cell-based, Staphylococcus aureus; details: cultured with 1% xylose
# In short: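 pEPSA vector strains were cultured with 1% xylose for induction. Overnight Mueller-Hinton cultures (37 °C, 200 rpm) were diluted 1/1000 into serial dilutions of test compound in Mueller-Hinton broth in 96-well plates. Plates were incubated statically at 37 °C for 18 h. Values are representative of three independent experiments.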
# LAC yceI::Tn azoR1 pCM28 = test: MIC; assay type: cell-based, Staphylococcus aureus
# In short: as §1
# [9] = test system: LAC yceI::Tn azoR1 pCM28_azoR; test: MIC; assay type: cell-based, Staphylococcus aureus
# In short: as §1
# [10] = test system: LAC yceI::Tn azoR2 pCM28_azoR; test: MIC; assay type: cell-based, Staphylococcus aureus
# In short: as §1
# LAC yceI::Tn azoR3 pCM28 = test: MIC; assay type: cell-based, Staphylococcus aureus
# In short: as §1
# [11] = test system: LAC yceI::Tn azoR3 pCM28_azoR; test: MIC; assay type: cell-based, Staphylococcus aureus
# In short: as §1
# [12] = test system: LAC yceI::Tn azoR4 pCM28_azoR; test: MIC; assay type: cell-based, Staphylococcus aureus
# In short: as §1
# [13] = test system: JSF-3151–resistant strains; test: MIC versus JSF-3151-resistant strains compared to the parental strain; assay type: cell-based, Staphylococcus aureus; details: yceI promoter mutants versus parent
compound,measurement,setting,value
O=C(Nc1cc(Cl)cc2cccnc12)c1ccc([N+](=O)[O-])s1 [JSF-3151],MRSA ATCC 43300 MIC,MRSA ATCC 43300,4.0 μg/mL and 12 μM
same,MRSA ATCC 43300 MIC,MRSA ATCC 43300; listed as Z296972134 (3151),4.0 μg/mL and 12 μM
same,MSSA ATCC 25923 MIC,MSSA ATCC 25923,1.6 μg/mL and 4.8 μM
same,MSSA ATCC 25923 MIC,MSSA ATCC 25923; listed as Z296972134 (3151),1.6 μg/mL and 4.8 μM
same,Vero cell CC50,Vero cells,> 50 µg/mL
same,CC50,Vero cells; read-out: Vero cell CC50,> 150 µM
same,time to sterilize a MRSA culture,MRSA culture; 1x MIC,≤ 4 h
same,speed of sterilization relative to vancomycin,MRSA culture; both at 1x MIC,more than six times faster than vancomycin
same,MIC versus VISA compared to MRSA,VISA strains,even greater potency
same,MIC versus VRSA compared to MRSA,VRSA strains,even greater potency
same,mice surviving 3 d post-administration,MRSA COL strain,2 out of 12
same,survival 3 d post-administration,MRSA COL strain,16.7%
same,membrane depolarization (DiBAC4 fluorescence),S. aureus (ATCC 43300) [1],failed to compromise the cell membrane
same,intrabacterial NO• release (DAF-FM),S. aureus (ATCC 43300) [2],neither DAF-FM (over 2 h) nor the Griess reagent (over 48 h) evidenced NO• production
same,MIC,[3],50 µg/mL
same,MIC,[4],50 µg/mL
same,MIC,[5],0.78 µg/mL
same,MIC,[6],1.6 µg/mL
same,MIC,[7],50 µg/mL
same,MIC,[8],50 µg/mL
same,MIC,LAC pEPSA5_yceI; growth with xylose +,>50 µg/mL
same,MIC,LAC pEPSA5_yceI; growth with xylose −,3.1 µg/mL
same,resistance versus strain carrying empty vector pEPSA5,LAC pEPSA5_yceI; overnight induction with xylose,> 64 fold
same,MIC,LAC,1.5 µg/mL
same,MIC shift versus yceI::Tn parental strain,LAC yceI::Tn azoR1; azoR1 (Trp100stop),15 fold
same,MIC,LAC yceI::Tn azoR1; genotype yceI::Tn azoR1,12 µg/mL
same,MIC shift versus yceI::Tn parental strain,LAC yceI::Tn azoR3; azoR3 (Thr121Ile),64 fold
same,MIC,LAC yceI::Tn azoR3; genotype yceI::Tn azoR3,>50 µg/mL
same,MIC,LAC yceI::Tn azoR4,25 µg/mL
same,MIC,LAC pEPSA5_azoR,0.39 µg/mL
same,MIC,LAC yceI::Tn azoR1 pCM28,>50 µg/mL
same,MIC,[9],3.1 µg/mL
same,MIC,[10],1.5 µg/mL
same,MIC,LAC yceI::Tn azoR3 pCM28,>50 µg/mL
same,MIC,[11],1.5 µg/mL
same,MIC,[12],1.5 µg/mL
same,loss of susceptibility of three representative mutants,[13],> 16 fold
same,half-life t1/2 in mouse liver microsomes,,1.46 min
